Results from publication PMC6045484 (ACS Omega, 2018).
In brackets after ≈: the same amount, converted by molar mass.

Assays:
[1] = tested on: P. falciparum (D6); assay: in vitro antimalarial activity, plasmodial LDH; assay type: cell-based, Plasmodium falciparum; settings: Plasmodium falciparum, D6, 72 h, read-out: P. falciparum (D6) IC50
[2] = tested on: P. falciparum (W2); assay: in vitro antimalarial activity, plasmodial LDH; assay type: cell-based, Plasmodium falciparum; settings: Plasmodium falciparum, W2, 72 h, read-out: P. falciparum (W2) IC50, CQ-resistant W2 strain, 72 h
Outline: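 P. falciparum-infected erythrocytes (2% parasitemia, 2% hematocrit) in RPMI 1640 with 10% human serum and 60 μg/mL amikacin. Exposed to test compound dilutions for 72 h at 37 °C under 90% N2/5% O2/5% CO2. LDH measured with Malstat reagent (30 min, room temperature), then NBT/PES for 1 h in the dark, stopped with 5% acetic acid, read at 650 nm. IC50 from dose-response curves.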

[3] = tested on: SK-MEL, KB, BT-549, SK-OV-3, VERO and LLC-PK1 cells; assay: cytotoxicity, neutral red uptake assay; assay type: cell-based, mammalian; settings: highest test concentration 4760 ng/mL
Outline: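 Cells seeded at 25 000/well and allowed 24 h to reach confluence. Test compound was then added and incubated 48 h. Viable cells were counted by a modified neutral red uptake method. The panel was four human cancer lines and two noncancerous mammalian kidney lines. Doxorubicin served as positive control and DMSO as negative control.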

[4] = tested on: L. donovani promastigotes; assay: in vitro antileishmanial activity, alamarBlue assay; assay type: cell-based, Leishmania donovani; settings: Leishmania donovani, 48 h; for IC50: read-out: L. donovani IC50, promastigotes, 48 h; for IC90: read-out: L. donovani IC90, promastigotes, 48 h
[5] = tested on: C. albicans ATCC90028; assay: in vitro antifungal activity; assay type: cell-based, Candida albicans; settings: Candida albicans; for IC50: ATCC90028, read-out: C. albicans IC50; for MFC: ATCC90028, read-out: C. albicans MFC; for MIC: ATCC90028, read-out: C. albicans MIC
Outline: (§1)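 Modified NCCLS broth method in Sabouraud dextrose. Inoculum set by OD630 to 1.5 × 10^3 CFU/mL. Test compound serially diluted in 20% DMSO/saline, duplicate wells, up to 20 μg/mL. Incubated 70–74 h at 35 °C; 530 nm read before and after. IC50 is 50% growth inhibition; MIC is no detectable growth. MFC from clear wells subcultured on agar. Amphotericin B control.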

[6] = tested on: C. neoformans ATCC90113; assay: in vitro antifungal activity; assay type: cell-based, Cryptococcus neoformans; settings: Cryptococcus neoformans; for IC50: ATCC90113, read-out: C. neoformans IC50; for MFC: ATCC90113, read-out: C. neoformans MFC; for MIC: ATCC90113, read-out: C. neoformans MIC
Outline: as §1

[7] = tested on: A. fumigatus ATCC 90906; assay: in vitro antifungal activity; assay type: cell-based, Aspergillus fumigatus; settings: Aspergillus fumigatus; for IC50: ATCC90906, read-out: A. fumigatus IC50; for MFC: ATCC90906, read-out: A. fumigatus MFC; for MIC: ATCC90906, read-out: A. fumigatus MIC
Outline: as §1

[8] = tested on: SA (ATCC29213); assay: in vitro antibacterial activity; assay type: cell-based; settings: Staphylococcus aureus; for IC50: ATCC29213, read-out: IC50 (concentration that affords 50% growth inhibition), SA; for MBC: ATCC29213, read-out: MBC (minimum bactericidal concentration), SA; for MIC: ATCC29213, read-out: MIC, SA
Outline: (§2)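 Test compound serially diluted in 20% DMSO/saline and plated in duplicate, up to 20 μg/mL. Inoculum in cation-adjusted Mueller–Hinton broth, pH 7.3, set by OD630 to 5 × 10^5 CFU/mL. Incubated 16–20 h at 35 °C; 530 nm read before and after. IC50 is 50% growth inhibition; MIC is no detectable growth. MBC from clear wells subcultured on agar. Ciprofloxacin control.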

[9] = tested on: MRSA (ATCC33591); assay: in vitro antibacterial activity; assay type: cell-based, methicillin-resistant Staphylococcus aureus; settings: Staphylococcus aureus, ATCC33591|MRSA, read-out: MIC, MRSA
Outline: as §2

[10] = tested on: M. intracellulare (ATCC23068); assay: in vitro antibacterial activity, modified alamarBlue procedure; assay type: cell-based, Mycobacterium intracellulare; settings: Mycobacterium intracellulare; for IC50: ATCC23068, read-out: IC50 (concentration that affords 50% growth inhibition), M. intracellulare; for MBC: ATCC23068, read-out: MBC (minimum bactericidal concentration), M. intracellulare; for MIC: ATCC23068, read-out: MIC, M. intracellulare
Outline: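 Modified alamarBlue microplate method. Test compound serially diluted in 20% DMSO/saline, duplicate wells, up to 20 μg/mL. Inoculum 2.0 × 10^6 CFU/mL in Middlebrook 7H9 with OADC, pH 7.3, containing 5% alamarBlue. Incubated 70–74 h at 37 °C, 10% CO2; fluorescence 544ex/590em read before and after. MIC: no blue-to-pink change. MBC by subculturing blue wells on agar. Ciprofloxacin control.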

Row | Compound | IC50 [1] | IC50 [2] | cytotoxicity CTX [3] | IC50 [4] | IC50 [5] | MFC [5] | MIC [5] | IC50 [6] | MFC [6] | MIC [6] | IC50 [7] | MFC [7] | MIC [7] | IC50 [8] | MBC [8] | MIC [8] | MIC [9] | IC50 [10] | MBC [10] | MIC [10] | further results
1 | COc1cc(NC(C)CCCN)c2nc(C(C)(C)C)ccc2c1Oc1ccc(Cl)c(Cl)c1 (stereo not shown) [compound 55, N^4-(2-tert-Butyl-5-(3,4-dichlorophenoxy)-6-methoxyquinolin-8-yl)pentane-1,4-diamine] | 0.14 µg/mL (≈ 0.294 µM) | 0.13 µg/mL (≈ 0.273 µM) | NC (NC, not cytotoxic up to 4760 ng/mL (4.76 μg/mL)) | 11 µg/mL (≈ 23.1 µM) | > 20 µg/mL | > 20 µg/mL | > 20 µg/mL | 3.18 µg/mL (≈ 6.67 µM) | 5 µg/mL (≈ 10.5 µM) | 5 µg/mL (≈ 10.5 µM) | > 20 µg/mL | > 20 µg/mL | > 20 µg/mL | 5.96 µg/mL (≈ 12.5 µM) | 10 µg/mL (≈ 21 µM) | 10 µg/mL (≈ 21 µM) | 10 µg/mL (≈ 21 µM) | 9.51 µg/mL (≈ 20 µM) | 20 µg/mL (≈ 42 µM) | 20 µg/mL (≈ 42 µM) | IC90 [4]: > 40 µg/mL
2 | CCCCCCOc1c(OC)cc(NC(C)CCCNC(=O)C(N)Cc2ccccc2)c2nc(C(C)(C)C)ccc12 (stereo not shown) [compound 106, 2-Amino-N-(4-(2-tert-butyl-5-(hexyloxy)-6-methoxyquinolin-8-ylamino)pentyl)-3-phenylpropanamide] | > 4.76 µg/mL | > 4.76 µg/mL | NC (NC, not cytotoxic up to 4760 ng/mL (4.76 μg/mL)) | 9.89 µg/mL (≈ 17.6 µM) | > 20 µg/mL | > 20 µg/mL | > 20 µg/mL | 9.83 µg/mL (≈ 17.5 µM) | 20 µg/mL (≈ 35.5 µM) | 20 µg/mL (≈ 35.5 µM) | > 20 µg/mL | > 20 µg/mL | > 20 µg/mL | 10.7 µg/mL (≈ 19 µM) | > 20 µg/mL | 20 µg/mL (≈ 35.5 µM) | 20 µg/mL (≈ 35.5 µM) | 18.1 µg/mL (≈ 32.1 µM) | > 20 µg/mL | > 20 µg/mL | IC90 [4]: > 40 µg/mL
3 | CCCCCCOc1c(OC)cc(NC(C)CCCNC(=O)C(N)CCSC)c2nc(C(C)(C)C)ccc12 (stereo not shown) [compound 102, 2-Amino-N-(4-(2-tert-butyl-5-(hexyloxy)-6-methoxyquinolin-8-ylamino)pentyl)-4-(methylthio)butanamide] | 2.8 µg/mL (≈ 5.12 µM) | 2.8 µg/mL (≈ 5.12 µM) | NC (NC, not cytotoxic up to 4760 ng/mL (4.76 μg/mL)) | 5.9 µg/mL (≈ 10.8 µM) | > 20 µg/mL | > 20 µg/mL | > 20 µg/mL | > 20 µg/mL | > 20 µg/mL | > 20 µg/mL | > 20 µg/mL | > 20 µg/mL | > 20 µg/mL | 5.03 µg/mL (≈ 9.2 µM) | 20 µg/mL (≈ 36.6 µM) | 10 µg/mL (≈ 18.3 µM) | 20 µg/mL (≈ 36.6 µM) | 11.2 µg/mL (≈ 20.4 µM) | 20 µg/mL (≈ 36.6 µM) | 20 µg/mL (≈ 36.6 µM) | IC90 [4]: 22 µg/mL (≈ 40.2 µM)
4 | CCCCCCCOc1c(OC)cc(NC(C)CCCNC(=O)C(N)Cc2ccccc2)c2nc(C(C)(C)C)ccc12 (stereo not shown) [compound 112, 2-Amino-N-(4-(2-tert-butyl-5-(heptyloxy)-6-methoxyquinolin-8-ylamino)pentyl)-3-phenylpropanamide] | 3.2 µg/mL (≈ 5.55 µM) | 2.2 µg/mL (≈ 3.81 µM) | NC (NC, not cytotoxic up to 4760 ng/mL (4.76 μg/mL)) | 20 µg/mL (≈ 34.7 µM) | > 20 µg/mL | > 20 µg/mL | > 20 µg/mL | 4.56 µg/mL (≈ 7.91 µM) | 5 µg/mL (≈ 8.67 µM) | 5 µg/mL (≈ 8.67 µM) | > 20 µg/mL | > 20 µg/mL | > 20 µg/mL | 4.06 µg/mL (≈ 7.04 µM) | 10 µg/mL (≈ 17.3 µM) | 10 µg/mL (≈ 17.3 µM) | 10 µg/mL (≈ 17.3 µM) | > 20 µg/mL | > 20 µg/mL | > 20 µg/mL | IC90 [4]: 36 µg/mL (≈ 62.4 µM)
5 | CCCCCCCOc1c(OC)cc(NC(C)CCCNC(=O)C(N)CCSC)c2nc(C(C)(C)C)ccc12 (stereo not shown) [compound 116, 2-Amino-N-(4-(2-tert-butyl-5-(heptyloxy)-6-methoxyquinolin-8-ylamino)pentyl)-4-(methylthio)butanamide] | 4.76 µg/mL (≈ 8.49 µM) | 3.2 µg/mL (≈ 5.71 µM) | NC (NC, not cytotoxic up to 4760 ng/mL (4.76 μg/mL)) | 4.1 µg/mL (≈ 7.31 µM) | > 20 µg/mL | > 20 µg/mL | > 20 µg/mL | 1.29 µg/mL (≈ 2.3 µM) | 10 µg/mL (≈ 17.8 µM) | 10 µg/mL (≈ 17.8 µM) | > 20 µg/mL | > 20 µg/mL | > 20 µg/mL | 4.07 µg/mL (≈ 7.26 µM) | 10 µg/mL (≈ 17.8 µM) | 10 µg/mL (≈ 17.8 µM) | 5 µg/mL (≈ 8.92 µM) | > 20 µg/mL | > 20 µg/mL | > 20 µg/mL | IC90 [4]: 12 µg/mL (≈ 21.4 µM)
6 | CCCCCOc1c(OC)cc(NC(C)CCCNC(=O)C(N)C(C)CC)c2nc(C(C)(C)C)ccc12 (stereo not shown) [compound 96, 2-Amino-N-(4-(2-tert-butyl-6-methoxy-5-(pentyloxy)quinolin-8-ylamino)pentyl)-3-methylpentanamide] | > 4.76 µg/mL | > 4.76 µg/mL | NC (NC, not cytotoxic up to 4760 ng/mL (4.76 μg/mL)) | 8.65 µg/mL (≈ 16.8 µM) | > 20 µg/mL | > 20 µg/mL | > 20 µg/mL | 4.95 µg/mL (≈ 9.62 µM) | 10 µg/mL (≈ 19.4 µM) | 10 µg/mL (≈ 19.4 µM) | > 20 µg/mL | > 20 µg/mL | > 20 µg/mL | 5.35 µg/mL (≈ 10.4 µM) | 20 µg/mL (≈ 38.9 µM) | 10 µg/mL (≈ 19.4 µM) | 10 µg/mL (≈ 19.4 µM) | 12.2 µg/mL (≈ 23.7 µM) | 20 µg/mL (≈ 38.9 µM) | 20 µg/mL (≈ 38.9 µM) | IC90 [4]: 32.6 µg/mL (≈ 63.4 µM)
7 | CCCCCCOc1c(OC)cc(NC(C)CCCNC(=O)C(N)C(C)CC)c2nc(C(C)(C)C)ccc12 (stereo not shown) [compound 104, 2-Amino-N-(4-(2-tert-butyl-5-(hexyloxy)-6-methoxyquinolin-8-ylamino)pentyl)-3-methylpentanamide] | 4.76 µg/mL (≈ 9 µM) | 4 µg/mL (≈ 7.56 µM) | NC (NC, not cytotoxic up to 4760 ng/mL (4.76 μg/mL)) | 16 µg/mL (≈ 30.3 µM) | > 20 µg/mL | > 20 µg/mL | > 20 µg/mL | > 20 µg/mL | > 20 µg/mL | > 20 µg/mL | > 20 µg/mL | > 20 µg/mL | > 20 µg/mL | 13.2 µg/mL (≈ 24.9 µM) | > 20 µg/mL | > 20 µg/mL | > 20 µg/mL | > 20 µg/mL | > 20 µg/mL | > 20 µg/mL | IC90 [4]: 30 µg/mL (≈ 56.7 µM)
8 | CCCCOc1c(OC)cc(NC(C)CCCNC(=O)C(N)CCCN)c2nc(C(C)(C)C)ccc12 (stereo not shown) [compound 91, 2,5-Diamino-N-(4-(5-butoxy-2-tert-butyl-6-methoxyquinolin-8-ylamino)pentyl)-pentanamide] | 2.8 µg/mL (≈ 5.58 µM) | 1.3 µg/mL (≈ 2.59 µM) | NC (NC, not cytotoxic up to 4760 ng/mL (4.76 μg/mL)) |  | > 20 µg/mL | > 20 µg/mL | > 20 µg/mL | > 20 µg/mL | > 20 µg/mL | > 20 µg/mL | > 20 µg/mL | > 20 µg/mL | > 20 µg/mL | > 20 µg/mL | > 20 µg/mL | > 20 µg/mL | > 20 µg/mL | > 20 µg/mL | > 20 µg/mL | > 20 µg/mL | 
